From ChEMBL document CHEMBL1781968, “δ-Carbolines and their ring-opened analogs: synthesis and evaluation against fungal and bacterial opportunistic pathogens” (Eur J Med Chem, 2011)
Active and inactive are the calls of the source. The rule behind the calls is not given here.

How the values were obtained:
Staphylococcus aureus [1] = test: Antibacterial activity against methicillin-resistant Staphylococcus aureus ATCC 33591 by NCCLS method; type: functional, organism-based
Outline: (§1)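 Broth microdilution (modified NCCLS). Samples in DMSO serially diluted in 0.9% saline, tested in duplicate, highest final concentration 20 μg/mL. Inoculum matched to 0.5 McFarland standard by absorbance at 630 nm, then diluted in cation-adjusted Mueller–Hinton broth. Growth, solvent and medium controls on each plate. Absorbance at 530 nm read before and after incubation. IC50 taken from percent growth versus concentration plot; MIC is lowest concentration with no detectable growth; MBC is lowest concentration killing the organism.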

[2] = test system: Mycobacterium intracellulare; test: Antibacterial activity against Mycobacterium intracellular ATCC 23068 by alamar blue method; type: functional, organism-based
Outline: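 Modified Alamar blue method (Franzblau). Samples in DMSO serially diluted in 0.9% saline, in duplicate, final concentrations starting at 20 μg/mL. Inoculum adjusted to 0.5 McFarland, then diluted in Middlebrook 7H9 with OADC enrichment plus 5% Alamar blue. Fluorescence read (ex 544/em 590 nm) before and after incubation. IC50 from percent growth versus concentration. MIC is no detectable growth.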

Escherichia coli [3] = test: Antibacterial activity against Escherichia coli at 20 ug/ml by NCCLS method; type: functional, organism-based
Outline: (§2)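 Modified NCCLS broth microdilution. DMSO-dissolved samples serially diluted in 0.9% saline, tested in duplicate, final concentrations starting at 20 μg/mL. Inoculum set to 0.5 McFarland (absorbance 630 nm) and diluted in cation-adjusted Mueller–Hinton broth. Growth, solvent and medium controls on each plate. Read at 530 nm before and after incubation. IC50 from percent growth versus concentration. MIC is lowest concentration with no detectable growth.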

Staphylococcus aureus [4] = test: Antibacterial activity against Staphylococcus aureus ATCC 29213 by NCCLS method; type: functional, organism-based; outline: as §1
Aspergillus fumigatus [5] = test: Antifungal activity against Aspergillus fumigatus ATCC 204305 at 20 ug/ml by NCCLS method; type: functional, organism-based
Outline: (§3)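 Modified NCCLS microdilution for fungi. Samples in DMSO serially diluted with 0.9% saline, in duplicate, final concentrations from 20 μg/mL down. Inocula matched to 0.5 McFarland (630 nm) and diluted in Sabouraud dextrose broth. Growth, solvent and medium controls included. OD 530 nm read before and after incubation. IC50 from percent growth curve. MIC is no detectable growth. MFC is lowest concentration killing the organism.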

[6] = Cytotoxicity against african green monkey Vero cell after 48 hrs by neutral red uptake assay; type: cell-based; conditions: chlorocebus sabaeus, Vero cells; read-out: TC50
Outline: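 VERO kidney fibroblasts seeded at 25,000 cells/well and incubated 24 h. Compounds added, highest concentration 10 μg/mL, then 48 h further incubation. Viable cells measured by neutral red assay. IC50 taken from growth-inhibition dose curves. Doxorubicin as positive control, DMSO as vehicle control.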

Candida albicans = test: Antifungal activity against Candida albicans ATCC 90028 by NCCLS method; type: functional, organism-based; outline: as §3
Cryptococcus neoformans = test: Antifungal activity against Cryptococcus neoformans ATCC 90113 by NCCLS method; type: functional, organism-based; outline: as §3
Escherichia coli [7] = test: Antibacterial activity against Escherichia coli by NCCLS method; type: functional, organism-based; outline: as §2
Aspergillus fumigatus [8] = test: Antifungal activity against Aspergillus fumigatus ATCC 204305 by NCCLS method; type: functional, organism-based; outline: as §3

Structure (SMILES)	IC50 (Staphylococcus aureus [1]) [mg/L]	MBC (Staphylococcus aureus [1]) [mg/L]	MIC (Staphylococcus aureus [1]) [mg/L]	IC50 [2] [mg/L]	MBC [2] [mg/L]	MIC [2] [mg/L]	Activity (Escherichia coli [3])	IC50 (Staphylococcus aureus [4]) [mg/L]	MBC (Staphylococcus aureus [4]) [mg/L]	MIC (Staphylococcus aureus [4]) [mg/L]	CC50 at 48 h [6] [mg/L]	IC50 (Candida albicans) [mg/L]	MFC (Candida albicans) [mg/L]	MIC (Candida albicans) [mg/L]	IC50 (Cryptococcus neoformans) [mg/L]	MFC (Cryptococcus neoformans) [mg/L]	MIC (Cryptococcus neoformans) [mg/L]	IC50 (Escherichia coli [7]) [mg/L]	MBC (Escherichia coli [7]) [mg/L]	MIC (Escherichia coli [7]) [mg/L]	also measured
C[n+]1cccc(N(CCCCCC2CCCCC2)c2cccc(C#N)c2)c1.[I-]	3.9	10	10	2	10	2.5	inactive	0.8	20	1.3	–	–	–	–	–	–	–	–	–	–	–
C[n+]1cccc(N(CCCCCC2CCCCC2)c2ccc(C#N)cc2)c1.[I-]	6.2	20	10	2.8	5	5	inactive	2.5	20	5	> 10	–	–	–	–	–	–	–	–	–	Activity (Aspergillus fumigatus [5]): inactive
C[n+]1cccc2c1c1cc(C#N)ccc1n2CCCCCC1CCCCC1.[I-]	5.8	20	10	2.1	5	2.5	inactive	2.6	20	5	> 10	19	> 20	20	2.8	5	5	–	–	–	Activity (Aspergillus fumigatus [5]): inactive
COc1ccc(N(CCCCCC2CCCCC2)c2ccc[n+](C)c2)cc1.[I-]	1.9	10	5	1	5	1.3	–	0.3	10	0.6	> 10	–	–	–	–	–	–	5.4	> 20	> 20	Activity (Aspergillus fumigatus [5]): inactive
C[n+]1cccc(N(CCCCCC2CCCCC2)c2ccccc2C#N)c1.[I-]	6.4	20	20	3.5	20	5	inactive	1.3	10	2.5	–	–	–	–	–	–	–	–	–	–	–
COc1cccc(N(CCCCCC2CCCCC2)c2ccc[n+](C)c2)c1.[I-]	4.8	20	10	3.3	10	5	inactive	0.8	20	1.3	–	–	–	–	–	–	–	–	–	–	–
CSc1ccc2c(c1)c1c(ccc[n+]1C)n2CCCCCC1CCCCC1.[I-]	1.1	10	2.5	0.7	2.5	1.3	–	0.4	5	0.6	> 10	2.1	5	5	0.3	0.6	0.6	5.6	> 20	> 20	IC50 (Aspergillus fumigatus [8]): 13 mg/L; MFC (Aspergillus fumigatus [8]): 20 mg/L; MIC (Aspergillus fumigatus [8]): 20 mg/L
COc1ccc2c(c1)c1c(ccc[n+]1C)n2CCCCCC1CCCCC1.[I-]	3.3	20	5	1.6	2.5	2.5	–	0.7	20	1.3	> 10	7.4	> 20	20	0.7	1.3	1.3	12	> 20	> 20	IC50 (Aspergillus fumigatus [8]): 16 mg/L; MFC (Aspergillus fumigatus [8]): > 20 mg/L; MIC (Aspergillus fumigatus [8]): > 20 mg/L
C[n+]1cccc2c1c1cccc(Cl)c1n2CCCCCC1CCCCC1.[I-]	1.2	5	2.5	0.5	5	0.6	–	0.2	10	0.3	> 10	2.5	5	5	0.3	0.6	0.6	5.7	> 20	> 20	IC50 (Aspergillus fumigatus [8]): 16 mg/L; MFC (Aspergillus fumigatus [8]): 20 mg/L; MIC (Aspergillus fumigatus [8]): 20 mg/L
C[n+]1cccc2c1c1cc(Cl)ccc1n2CCCCCC1CCCCC1.[I-]	1.3	10	2.5	0.7	2.5	1.3	–	0.5	10	1.3	> 10	2	5	5	0.4	0.6	0.6	5.9	> 20	> 20	IC50 (Aspergillus fumigatus [8]): 16 mg/L; MFC (Aspergillus fumigatus [8]): 20 mg/L; MIC (Aspergillus fumigatus [8]): 20 mg/L
C[n+]1cccc2c1c1ccc(Cl)cc1n2CCCCCC1CCCCC1.[I-]	1.2	2.5	2.5	0.7	5	1.3	–	0.4	5	0.6	> 10	2.9	10	5	0.3	0.6	0.6	5.9	> 20	> 20	IC50 (Aspergillus fumigatus [8]): 16 mg/L; MFC (Aspergillus fumigatus [8]): > 20 mg/L; MIC (Aspergillus fumigatus [8]): 20 mg/L
C[n+]1cccc(N(CCCCCC2CCCCC2)c2ccc(F)cc2)c1.[I-]	3	20	5	3.2	10	5	–	0.7	10	1.3	> 10	–	> 20	–	–	–	–	18	> 20	> 20	Activity (Aspergillus fumigatus [5]): inactive
